Test results as given in ChEMBL document CHEMBL2046302, “Fused tricyclic indoles as S1P₁ agonists with robust efficacy in animal models of autoimmune disease” (Bioorg Med Chem Lett, 2012).
Blank lines part the entries; values can stand above or below the compound they belong to. Active and inactive are the calls of the source. No cut-off for these calls is given here.

How the values were obtained:
[1] = test system: Rattus norvegicus; experiment: Immunosuppressant activity in collagen-induced Lewis rat arthritis model assessed as reduction in joint inflammation at 0.075 mg/kg, po qd; type: functional, organism-based; set-up: dose 0.075 mg/kg
[2] = target: T1, Sphingosine 1-phosphate receptor 1 (Homo sapiens, UniProt P21453); experiment: Agonist activity against human S1P1 assessed as accumulation of cAMP by HTRF assay; type: functional
Method in brief: (§1)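 Agonist EC50 was read from a cAMP HTRF assay run on human, rat and mouse S1P1. Response was scaled against S1P, and values are the mean of three or more replicates.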

[3] = target: Sphingosine 1-phosphate receptor 1 (Mus musculus, UniProt O08530); experiment: Agonist activity against mouse S1P1 assessed as accumulation of cAMP by HTRF assay; type: functional; method in brief: as §1
[4] = target: Sphingosine 1-phosphate receptor 3 (Homo sapiens, UniProt Q99500); experiment: Agonist activity against human S1P3 by beta arrestin recruitment assay; type: functional
Method in brief: (§2)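 Agonist EC50 at human S1P1 through S1P5 was measured by β-arrestin recruitment. Values are the mean of three or more replicates.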

[5] = target: Sphingosine 1-phosphate receptor 2 (Homo sapiens, UniProt O95136); experiment: Agonist activity against human S1P2 by beta arrestin recruitment assay; type: functional; method in brief: as §2
[6] = target: Sphingosine 1-phosphate receptor 1 (Rattus norvegicus, UniProt P48303); experiment: Agonist activity against rat S1P1 assessed as accumulation of cAMP by HTRF assay; type: functional; method in brief: as §1
[7] = target: T1, Sphingosine 1-phosphate receptor 1; experiment: Agonist activity against human S1P1 by beta arrestin recruitment assay; type: functional; method in brief: as §2
[8] = target: Sphingosine 1-phosphate receptor 5 (Homo sapiens, UniProt Q9H228); experiment: Agonist activity against human S1P5 by beta arrestin recruitment assay; type: functional; method in brief: as §2
[9] = target: T2, Sphingosine 1-phosphate receptor 4 (Homo sapiens, UniProt O95977); experiment: Agonist activity against human S1P4 by beta arrestin recruitment assay; type: functional; method in brief: as §2
T2 sequence (O95977 whole entry): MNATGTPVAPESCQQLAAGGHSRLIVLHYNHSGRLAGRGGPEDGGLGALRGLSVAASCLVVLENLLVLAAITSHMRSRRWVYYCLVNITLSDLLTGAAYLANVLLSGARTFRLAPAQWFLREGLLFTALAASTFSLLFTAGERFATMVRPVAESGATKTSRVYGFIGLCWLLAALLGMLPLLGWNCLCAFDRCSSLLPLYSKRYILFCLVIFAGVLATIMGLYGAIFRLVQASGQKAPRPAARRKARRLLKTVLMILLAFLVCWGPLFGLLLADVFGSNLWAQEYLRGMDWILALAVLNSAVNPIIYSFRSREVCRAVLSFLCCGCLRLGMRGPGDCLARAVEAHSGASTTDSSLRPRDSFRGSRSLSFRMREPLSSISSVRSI

[10] = test system: Mus musculus; experiment: Immunosuppressant activity in BALB/c mouse assessed as reduction in circulating lymphocyte at 6 mg/kg, po measured after 5 hrs; type: functional, organism-based; set-up: dose 6 mg/kg
Method in brief: (§3)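 BALB/c mice were dosed orally as a suspension in 0.5% methyl cellulose, at 6 mg/kg or 1.0 mg/kg. Circulating lymphocytes were followed over time, with readings at 5 h and 24 h.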

[11] = test system: Mus musculus; experiment: Immunosuppressant activity in BALB/c mouse assessed as reduction in circulating lymphocyte at 30 mg/kg, po measured at 24 hrs; type: functional, organism-based; set-up: dose 30 mg/kg
[12] = test system: Mus musculus; experiment: Immunosuppressant activity in BALB/c mouse assessed as reduction in circulating lymphocyte at 6 mg/kg, po measured up to 24 hrs; type: functional, organism-based; set-up: dose 6 mg/kg; method in brief: as §3

T1 sequence (P21453 whole entry): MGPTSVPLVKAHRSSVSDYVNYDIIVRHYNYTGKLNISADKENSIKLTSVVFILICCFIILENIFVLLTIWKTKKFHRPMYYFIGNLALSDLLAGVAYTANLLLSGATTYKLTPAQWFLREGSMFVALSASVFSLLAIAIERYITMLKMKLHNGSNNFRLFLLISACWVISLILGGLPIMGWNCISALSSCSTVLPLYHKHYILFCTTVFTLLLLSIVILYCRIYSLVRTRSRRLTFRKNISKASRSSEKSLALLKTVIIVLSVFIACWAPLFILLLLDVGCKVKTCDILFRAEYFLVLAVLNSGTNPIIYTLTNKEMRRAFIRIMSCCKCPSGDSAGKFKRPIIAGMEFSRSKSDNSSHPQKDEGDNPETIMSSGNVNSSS
Chain of Sphingosine 1-phosphate receptor 3 (Q99500 whole entry): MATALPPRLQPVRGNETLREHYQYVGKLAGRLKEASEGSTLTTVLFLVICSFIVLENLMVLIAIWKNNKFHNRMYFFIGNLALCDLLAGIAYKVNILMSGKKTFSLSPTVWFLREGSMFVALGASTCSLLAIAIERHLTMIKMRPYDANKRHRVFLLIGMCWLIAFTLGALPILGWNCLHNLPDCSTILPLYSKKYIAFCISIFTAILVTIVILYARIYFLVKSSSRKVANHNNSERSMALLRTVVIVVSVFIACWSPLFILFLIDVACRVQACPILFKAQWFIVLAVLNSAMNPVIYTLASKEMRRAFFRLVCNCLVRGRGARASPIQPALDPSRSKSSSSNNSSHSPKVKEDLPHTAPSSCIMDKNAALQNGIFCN
Chain of Sphingosine 1-phosphate receptor 1 (Mus musculus, UniProt O08530) (O08530 whole entry): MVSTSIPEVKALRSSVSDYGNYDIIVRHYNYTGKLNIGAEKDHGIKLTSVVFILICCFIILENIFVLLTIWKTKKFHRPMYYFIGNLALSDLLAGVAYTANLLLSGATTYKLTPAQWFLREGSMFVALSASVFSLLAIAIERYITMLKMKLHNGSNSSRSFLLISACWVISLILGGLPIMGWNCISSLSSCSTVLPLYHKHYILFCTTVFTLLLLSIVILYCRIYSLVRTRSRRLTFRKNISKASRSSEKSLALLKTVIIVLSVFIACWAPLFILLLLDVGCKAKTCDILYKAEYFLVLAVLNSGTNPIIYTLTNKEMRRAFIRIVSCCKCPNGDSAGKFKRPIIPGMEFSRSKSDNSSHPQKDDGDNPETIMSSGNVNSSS
Chain of Sphingosine 1-phosphate receptor 2 (O95136 whole entry): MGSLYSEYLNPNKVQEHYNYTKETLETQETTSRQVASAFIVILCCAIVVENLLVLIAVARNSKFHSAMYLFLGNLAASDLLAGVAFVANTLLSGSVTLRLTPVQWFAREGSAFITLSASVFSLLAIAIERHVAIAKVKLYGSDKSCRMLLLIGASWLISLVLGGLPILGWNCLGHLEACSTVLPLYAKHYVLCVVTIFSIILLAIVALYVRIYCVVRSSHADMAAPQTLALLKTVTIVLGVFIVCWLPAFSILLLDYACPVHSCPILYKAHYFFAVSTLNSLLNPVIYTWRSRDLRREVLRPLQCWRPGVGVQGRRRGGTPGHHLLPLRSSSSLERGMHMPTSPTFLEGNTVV
Chain of Sphingosine 1-phosphate receptor 5 (Q9H228 whole entry): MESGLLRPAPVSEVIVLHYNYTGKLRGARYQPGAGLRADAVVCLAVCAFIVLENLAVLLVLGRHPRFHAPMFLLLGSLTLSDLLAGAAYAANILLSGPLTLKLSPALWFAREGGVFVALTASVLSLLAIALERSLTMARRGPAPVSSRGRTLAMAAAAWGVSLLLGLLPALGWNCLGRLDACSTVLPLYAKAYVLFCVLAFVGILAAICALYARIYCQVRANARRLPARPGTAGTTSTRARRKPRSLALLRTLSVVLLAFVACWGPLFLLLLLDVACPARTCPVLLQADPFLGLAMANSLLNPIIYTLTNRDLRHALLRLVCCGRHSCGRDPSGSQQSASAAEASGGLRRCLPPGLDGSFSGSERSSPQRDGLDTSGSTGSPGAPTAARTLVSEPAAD
Chain of Sphingosine 1-phosphate receptor 1 (Rattus norvegicus, UniProt P48303) (P48303 whole entry): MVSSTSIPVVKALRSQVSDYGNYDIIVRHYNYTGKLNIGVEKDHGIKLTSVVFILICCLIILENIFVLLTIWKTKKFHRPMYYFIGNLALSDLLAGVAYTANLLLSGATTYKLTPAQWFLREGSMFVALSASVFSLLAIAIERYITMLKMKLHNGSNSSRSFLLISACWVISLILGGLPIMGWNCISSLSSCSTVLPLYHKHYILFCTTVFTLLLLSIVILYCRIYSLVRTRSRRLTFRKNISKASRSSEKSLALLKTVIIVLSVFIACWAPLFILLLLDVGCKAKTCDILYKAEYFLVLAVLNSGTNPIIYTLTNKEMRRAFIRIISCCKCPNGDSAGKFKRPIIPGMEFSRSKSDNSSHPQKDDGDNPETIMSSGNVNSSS

Compound: CN(Cc1cnc2nc(N)nc(N)c2n1)c1ccc(C(=O)N[C@@H](CCC(=O)O)C(=O)O)cc1
Activity [1]: Active

Compound: N#Cc1cc(OC(F)(F)F)cc(-c2nc(-c3ccc4[nH]c5c(c4c3)CCC5CC(=O)O)no2)c1 (stereo in doubt; 17a)
EC50 [3]: 8.3 nM
EC50 [4]: > 100000 nM
EC50 [2]: 1.73 nM
EC50 [5]: > 100000 nM
EC50 [6]: 1.4 nM
EC50 [7]: 55 nM
EC50 [8]: 11 nM
EC50 [9]: 239 nM

Compound: COc1cc(C#N)cc(-c2nc(-c3ccc4[nH]c5c(c4c3)CCC5CC(=O)O)no2)c1 (racemic)
EC50 [2]: 157 nM

Compound: N#Cc1cc(OC(F)(F)F)cc(-c2nc(-c3ccc4[nH]c5c(c4c3)CCC5CC(=O)O)no2)c1 (single isomer, unassigned)
Activity [10]: Active
Activity [11]: Active
Activity [12]: Active

Compound: CC(C)Oc1ccc(-c2nc(-c3ccc4[nH]c5c(c4c3)CCC5CC(=O)O)no2)cc1C#N (racemic)
EC50 [2]: 7.5 nM

Compound: N#Cc1cc(OC(F)(F)F)cc(-c2nc(-c3ccc4[nH]c5c(c4c3)CCC5CC(=O)O)no2)c1 (racemic)
EC50 [2]: 1.1 nM

Further lines, results first:

EC50 [2]: 0.61 nM
Compound: CC(C)Oc1ccc(-c2nc(-c3ccc4c(c3)cc3n4CCC3CC(=O)O)no2)cc1C#N (racemic)

EC50 [2]: 0.59 nM
Compound: N#Cc1cc(-c2nc(-c3ccc4c(c3)cc3n4CCC3CC(=O)O)no2)ccc1OC(F)(F)F (racemic)

EC50 [2]: 4.6 nM
Compound: COc1ccc(-c2nc(-c3ccc4[nH]c5c(c4c3)CCC5CC(=O)O)no2)cc1C#N (racemic)
